Source: PubChem BioAssay (The Scripps Research Institute Molecular Screening Center)
In the library only some 2.7% were active in any assay of this set; here they are far more common.
OXTR potentiate: human OXTR potentiators, primary screen, fluorescence, CHO-OTR cells, Fluo-8 calcium. Oxytocin receptor (Homo sapiens), P30559. Fluo-8 calcium fluorescence, potentiator mode; 0% = oxytocin EC15, 100% = EC100. activation, % at 3 µM. actives 0.061% (n = 320,000). AID 2445, 2010;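 active = activation above that plate's cutoff, the mean activation of tested compounds plus 3 SD, cut at about 6.6% in these data, passing the limit was not always enough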;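 note: 100% uses oxytocin at 75 nM as the full agonist control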
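Dosing: Single dose, 3.0 µM nominal final compound concentration | Material: Human OTR in CHO cells | Technique: Kinetic Fluo-8 calcium fluorescence | Benchmarks: EC15 oxytocin alone as 0%, 75 nM oxytocin as 100% | Probe or stimulus: Oxytocin at about EC15, sub-maximal agonist stimulus | Incubation: Compound 6 min at room temperature before oxytocin, 100 s read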
OXTR ag: human OXTR agonists, primary screen, fluorescence, CHO-OTR cells, Fluo-8 calcium; Fluo-8 calcium fluorescence; normalized: DMSO 0%, oxytocin 100%; AID 2435, 2010; activation, % at 3 µM; Oxytocin receptor (Homo sapiens), P30559; actives 0.32% (n = 320,000);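 active = activation above the mean of all tested compounds plus 3 SD, cutoff set per screening run, cut at about 20% in these data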;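 note: peak over basal fluorescence ratio from a 100 s FLIPR kinetic read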
OX1R antag-1: antagonists of human orexin 1 receptor (OX1R); Orexin/Hypocretin receptor type 1 (Homo sapiens), O43613; OX1R-expressing cells, FRET antagonist read-out; inhibition, % at 6.6 µM; actives 1.8% (n = 330,000); in the data active = inhibition mostly above about 38%, no sharp cut-off; inactive = mostly below about 40%;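 note: 0% = agonist challenge alone and 100% = reference antagonist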
Target sequence (O43613 whole entry, looked up): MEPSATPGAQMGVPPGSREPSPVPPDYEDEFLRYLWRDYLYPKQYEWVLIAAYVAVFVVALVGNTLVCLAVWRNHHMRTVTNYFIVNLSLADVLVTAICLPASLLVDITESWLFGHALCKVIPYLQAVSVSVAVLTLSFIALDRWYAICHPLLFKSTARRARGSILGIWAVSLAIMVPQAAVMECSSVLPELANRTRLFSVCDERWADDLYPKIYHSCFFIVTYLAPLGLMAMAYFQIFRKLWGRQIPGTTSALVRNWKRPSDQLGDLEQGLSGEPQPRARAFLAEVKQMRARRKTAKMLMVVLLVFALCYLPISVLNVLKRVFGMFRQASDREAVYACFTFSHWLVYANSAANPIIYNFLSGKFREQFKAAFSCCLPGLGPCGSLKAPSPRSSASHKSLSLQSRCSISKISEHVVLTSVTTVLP
OX1R antag-2: OX1R (HCRTR1) antagonists, primary screen, fluorescence, CHO/OX1R cells, Fluo-8 calcium, orexin A. Fluo-8 calcium fluorescence. actives 0.43% (n = 330,000). inhibition, % at 5 µM. AID 434989, 2010. Orexin/Hypocretin receptor type 1 (Homo sapiens), O43613;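 active = inhibition above its plate's threshold, mean inhibition of all tested compounds on the plate plus 3 SD, cut at about 37% in these data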;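 note: 0% = orexin A challenge wells and 100% = SB-334867-A antagonist wells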
CHO parental Ca: ATP-evoked calcium signal inhibitors, parental CHO, primary screen, counter-screen for OX1R antagonist project, cell-based, fluorescence, Fluo-8 calcium dye | parental CHO-K1, ATP-induced calcium, Fluo-8 fluorescence | inhibition, % at 5.6 µM | actives 0.63% (n = 330,000);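 active = inhibition above that plate's mean sample inhibition plus 3 SD, cut at about 26% in these data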;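 note: 0% = ATP-challenged DMSO wells and 100% = DMSO wells without ATP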
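test system = CHO parental line | reagent = ATP stimulus | measured by = intracellular calcium via Fluo-8 no-wash fluorescent dye | control set = ATP and no-ATP DMSO wells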
V1R ag counter: agonists of human V1a receptor, primary screen, counter-screen for OXTR agonist project, fluorescence, CHO-V1R cells. Vasopressin V1a receptor (Homo sapiens), P37288. activation, % at 3 µM. actives 0.25% (n = 320,000). Fluo-8 calcium fluorescence, agonist mode; 0% DMSO, 100% 3 nM vasopressin;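 active = activation above the mean activation of all tested compounds plus 3 SD, per screening run, cut at about 20% in these data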;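 note: signal is peak over basal fluorescence ratio across a 100 second FLIPR read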
Numbers without * were called inactive; nt = no result shown.

SMILES | OXTR potentiate | OXTR ag | OX1R antag-1 | OX1R antag-2 | CHO parental Ca | V1R ag counter
CCOc1ccccc1Nc1nnc(SCC(=O)N(C)C2CCS(=O)(=O)C2)s1 (stereo unspecified) | -7.7 | 0.6 | 6.5 | -25.8 | 0.8 | 1.5
CC(=O)c1c(COC(=O)c2ccco2)nc2ccccc2[n+]1[O-] | -12.6 | 5.0 | 39.6 | -23.5 | -16.5 | 6.2
O=C(Nc1ccccc1)c1nc[nH]c1C(=O)NCCNC(=O)c1[nH]cnc1C(=O)Nc1ccccc1 | -1.9 | 1.6 | 65.3* | 39.4 | -2.5 | 1.1
Cc1ccc(NC(=O)c2nc(C)n(-c3ccc([N+](=O)[O-])cc3)n2)cc1 | -0.1 | -0.9 | 26.2 | -14.4 | -8.8 | -0.1
CC(c1ccccc1C(O)(c1ccccc1)c1ccccc1)N(C)C (stereo unspecified) | -21.4 | 43.4* | 4.9 | 32.4 | 30.2* | 47.8*
CCN1CCN(C(=O)c2ccc3c(c2)S(=O)(=O)c2ccccc2C3=O)CC1 | -7.1 | -1.0 | 60.2* | -0.1 | -15.2 | 0.6
O=S(=O)(c1ccccc1F)N1CCN(CCOc2ccccc2)CC1 | -4.8 | 1.8 | -2.4 | -12.5 | -10.2 | 4.3
CC(C)C(=O)NCCc1c[nH]c2ccccc12 | -2.8 | -0.4 | 12.1 | 1.1 | -0.8 | -0.6
CN(Cc1ccccc1)S(=O)(=O)c1ccc(NS(C)(=O)=O)cc1 | -4.2 | 0.4 | 8.1 | 8.5 | 8.9 | 0.8
O=S(=O)(Nc1cccnc1)c1ccccc1 | -4.0 | -0.7 | 11.2 | -10.7 | -5.7 | 1.3
Cc1ccc(CCN2C(Nc3ccccc3)=NC[C@@H]2C)cc1 | -11.2 | 0.5 | 6.1 | 1.3 | -3.6 | 0.5
OCCNc1nc(-c2ccccc2)nc2c1oc1ccccc12 | -6.4 | 0.3 | 40.3* | -13.5 | -23.2 | -2.0
COc1ccccc1C(=O)NC(=O)COC(=O)c1ccc([N+](=O)[O-])cc1 | -4.8 | -0.6 | 49.6* | -16.0 | -18.1 | 1.2
O=C1CCCN1CCCNc1ncccc1[N+](=O)[O-] | -7.3 | 0.3 | 42.9* | -7.9 | 6.2 | -0.7
Cc1nc2cc(-c3ccccc3)nn2c(C)c1CCC(=O)NC(C)c1ccc2c(c1)OCCO2 (stereo unspecified) | -7.6 | -0.5 | 52.2* | -5.2 | -20.2 | 1.7
COc1ccc2c(c1)O/C(=C\c1ccccc1C)C2=O | -6.9 | -1.9 | 7.4 | -15.5 | -20.5 | 0.2
Cc1ccc(S(=O)(=O)N2CCCC2C(=O)Nc2nc3ccccc3s2)cc1 (stereo unspecified) | -9.2 | 0.1 | 73.7* | 0.8 | -23.0 | 1.8
CS(=O)(=O)c1ccc(NCCc2ccc(S(N)(=O)=O)cc2)c([N+](=O)[O-])c1 | -0.6 | 1.6 | 63.7 | -11.1 | 0.3 | 0.0
Cc1nc(C(=O)Nc2ccc(F)cc2)nn1-c1ccc([N+](=O)[O-])cc1 | 1.2 | -0.4 | 54.7* | -11.9 | -8.1 | 0.9
CCOC(=O)C1CCCN(C(=O)c2cccc(S(=O)(=O)N(C)c3ccc(C)cc3)c2)C1 (stereo unspecified) | -7.9 | 1.9 | 57.7* | 31.4 | -11.3 | 4.3
O=C(Nc1cccc2ccccc12)c1ccccc1 | 0.7 | -0.9 | 3.5 | -4.5 | -13.6 | -0.8
c1ccc2nc3c(nc2c1)c1ccccc1n3CCN1CCOCC1 | -6.6 | 0.7 | 49.3* | -9.1 | -17.5 | -0.7
O=c1oc(-c2ccc([N+](=O)[O-])cc2)nc2ccc(O)cc12 | -8.0 | 0.7 | 75.2* | -10.7 | 6.9 | 0.4
COCCNC(=S)N/N=C/c1ccc(N2CCOCC2)cc1 | -12.2 | -0.5 | 7.1 | -3.0 | -8.3 | 0.7
COc1ccc(N2CCN(C(=O)c3ccc(NS(=O)(=O)c4cccc(F)c4)cc3)CC2)cc1 | -6.4 | 8.9 | 12.2 | -9.5 | -6.7 | 5.8
SMILES | OXTR potentiate | OXTR ag | OX1R antag-1 | OX1R antag-2 | CHO parental Ca | V1R ag counter
Cc1ccccc1NC(=O)CN1C(=O)N/C(=C\c2ccc(N3CCOCC3)c(F)c2)C1=O | 9.9* | 1.6 | 15.5 | -13.7 | 14.2 | 0.1
Cc1ccc(NC(=O)COC(=O)C2=COCCO2)c([N+](=O)[O-])c1 | 3.5 | 0.1 | 17.1 | -9.9 | 0.6 | 1.2
Nc1ccc(Nc2ccncc2[N+](=O)[O-])cc1 | 1.9 | 0.9 | 63.9* | -6.3 | -12.2 | 0.8
CCc1nnc(NC(=O)c2cc3ccccc3oc2=O)s1 | -10.2 | 1.0 | 76.6* | -12.8 | -5.4 | 1.8
O=C(Nc1ccc(C(=O)O)cc1)Nc1ccc([N+](=O)[O-])cc1 | 5.7 | 1.2 | 9.1 | -10.4 | -8.7 | 0.2
O=C(NNC(=S)Nc1ccc(F)cc1)c1cccc([N+](=O)[O-])c1 | -8.1 | -0.9 | 12.6 | -1.1 | -9.9 | 0.9
O=C(NCc1cccc(CNC(=O)C(=O)NCc2ccco2)c1)C(=O)NCc1ccco1 | -3.6 | -1.7 | 4.8 | 13.9 | 32.5* | 0.0
COc1ccccc1N(CC(O)Cn1nc(C)cc1C)S(=O)(=O)c1ccccc1 (stereo unspecified) | -8.4 | -1.6 | 47.4* | 11.1 | -12.2 | -0.9
CCN(CC(=O)Nc1c(F)cccc1F)C(=O)C1=COCCO1 | 0.0 | -0.1 | 6.9 | -6.5 | -5.6 | 0.9
Cc1nc2ccc(N)cc2s1 | -3.3 | 1.9 | 14.1 | -10.4 | -5.4 | 0.4
CC(C)=C(C#N)c1nc2ccccc2s1 | -6.4 | 36.5* | 9.5 | 74.3* | 49.9* | 39.8*
CCOc1ccc(CCNC(=O)CS(=O)Cc2nc(-c3ccc(OC)cc3)oc2C)cc1OCC (stereo unspecified) | 0.4 | 0.2 | 49.7* | 3.4 | -24.4 | 4.5
CCCc1cc(=O)[nH]c(SCC(=O)Nc2ccc(N3CCCCC3)cc2)n1 | 1.5 | 0.2 | 4.7 | -12.3 | -12.5 | 1.1
O=C(Nc1ccccc1C(=O)N1CCN(c2ccccc2)CC1)c1ccco1 | -2.5 | -0.9 | 51.1* | 13.1 | -19.7 | 0.0
COC(=O)C(Cc1ccc(OC(=O)c2ccc(C)cc2)cc1)N1Cc2ccccc2C1=O (stereo unspecified) | -19.2 | 9.2 | 21.7 | 24.4 | 43.6* | 6.6
O=C(NCCCN1CCCC1)c1ccc(CS(=O)(=O)c2c(Cl)cccc2Cl)o1 | -9.3 | -0.6 | 4.0 | -3.0 | -8.8 | 0.4
CCOC(=O)C1CCCN(C(=O)c2cccc(S(=O)(=O)N3CCCC3)c2)C1 (stereo unspecified) | -6.7 | 1.2 | 10.1 | -18.0 | -13.1 | 1.2
CCN(CC)CCC(=O)Nc1cccc2c1C(=O)c1ccccc1C2=O | -3.1 | -0.5 | 74.2* | -39.8 | -12.1 | 0.3
O=[N+]([O-])c1cnccc1Nc1cccc(F)c1 | -2.2 | -0.7 | 75.4* | -8.1 | -6.0 | 0.5
CC(=O)c1cccc(NS(=O)(=O)c2ccc(-c3cnc(C4CC4)o3)cc2)c1 | -15.1 | 10.6 | 35.6 | 12.8 | 50.1* | 15.4
